Screens deposited in PubChem by several laboratories.
Compounds with a hit are over-represented: about 4.1% of the library has one in this group of screens.
Cl transport mod: KCC2 cotransporter modulators, thallium flux, primary screen, cell-based, HEK293 KCC2, FluoZin-2 fluorescence, MLSMR | Solute carrier family 12 member 5 (Homo sapiens), Q9H2X9 | KCC2 cells, thallium flux FluoZin-2 fluorescence | B-score of Tl+ flux slope (higher = more flux/activation; lower = inhibition) at 10 µM | 190,000 compounds, 2.2% hits;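 active = thallium flux slope and its plate-corrected score both differing from the plate sample mean at a set confidence after two filtering rounds, in either direction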;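 also: slope of fluorescence scaled to starting intensity during 10 to 20 s after thallium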
Target sequence (Q9H2X9 whole entry, looked up): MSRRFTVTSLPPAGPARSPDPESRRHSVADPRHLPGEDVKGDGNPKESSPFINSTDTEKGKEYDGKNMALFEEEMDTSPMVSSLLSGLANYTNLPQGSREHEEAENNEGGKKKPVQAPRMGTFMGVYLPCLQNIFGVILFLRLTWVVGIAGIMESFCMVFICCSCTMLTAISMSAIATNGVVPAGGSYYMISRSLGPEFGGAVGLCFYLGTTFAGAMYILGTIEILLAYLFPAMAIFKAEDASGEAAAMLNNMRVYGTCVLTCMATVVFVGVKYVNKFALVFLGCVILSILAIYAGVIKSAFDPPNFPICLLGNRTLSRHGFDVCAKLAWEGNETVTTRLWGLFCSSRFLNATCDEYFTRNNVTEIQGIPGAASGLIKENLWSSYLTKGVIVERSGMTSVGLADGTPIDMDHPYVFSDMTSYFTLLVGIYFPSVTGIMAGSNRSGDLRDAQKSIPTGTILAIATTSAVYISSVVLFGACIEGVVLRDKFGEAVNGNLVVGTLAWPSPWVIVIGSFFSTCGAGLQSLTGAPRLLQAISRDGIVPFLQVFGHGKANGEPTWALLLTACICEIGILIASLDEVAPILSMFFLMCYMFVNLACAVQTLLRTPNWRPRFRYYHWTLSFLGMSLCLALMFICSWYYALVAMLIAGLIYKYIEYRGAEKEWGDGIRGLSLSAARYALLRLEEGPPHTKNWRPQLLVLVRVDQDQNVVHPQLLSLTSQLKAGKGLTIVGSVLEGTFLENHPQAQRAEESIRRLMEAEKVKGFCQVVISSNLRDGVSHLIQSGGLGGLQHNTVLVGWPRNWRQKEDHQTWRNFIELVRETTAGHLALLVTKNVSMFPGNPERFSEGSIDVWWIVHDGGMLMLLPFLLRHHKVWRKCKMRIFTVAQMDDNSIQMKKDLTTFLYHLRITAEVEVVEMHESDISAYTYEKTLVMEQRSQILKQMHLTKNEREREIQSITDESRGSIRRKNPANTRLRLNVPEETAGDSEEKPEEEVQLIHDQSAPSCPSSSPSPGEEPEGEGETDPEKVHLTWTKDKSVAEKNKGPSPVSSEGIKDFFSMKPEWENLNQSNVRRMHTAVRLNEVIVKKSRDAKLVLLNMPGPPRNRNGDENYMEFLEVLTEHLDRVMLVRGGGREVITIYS
DTT redox prof: compounds producing H2O2 with reducing agent – biochemical, NIH compound library profiling, artefact control for MLSCN library redox annotation, primary screen; DTT-dependent redox cycling H2O2, phenol red/HRP absorbance; 100% = 100 µM peroxide control, 0% = buffer; activation, % at 10 µM; 200,000 compounds, 0.03% hits;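 active = activation of at least 50% relative to the plate's high and low controls in the primary single-dose screen; inactive = activation below 50%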;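 also: compound incubated with DTT at 0.8 mM final as the reducing agent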
Dynein transport: inhibitors of GR-EGFP nuclear translocation, primary screen, dynein cargo transport inhibitor project, imaging, high-content, 3617.4 mouse cells; test concentration mostly 20 µM; stimulated with dexamethasone, 1 µM; stronger effect = lower value; z-score, hits read low; 220,000 compounds, 0.47% hits; AID 1381, 2008;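 active = plate z-score of nuclear minus cytoplasmic receptor signal below a set negative limit, without overly bright fluorescence or cell loss, cut at about -3.5 in these data, passing the limit was not always enough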;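 also: z-score of nuclear minus cytoplasmic ring GR-EGFP intensity difference per well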
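Medium: Induction medium lacking tetracycline, stripped serum | Probe or stimulus: 1.0 µM final dexamethasone stimulus | Schedule: 48 h induction, then 1 h compound, then 30 min agonist, 37 °C | Signal: Automated 10x imaging of fixed Hoechst-stained cells | Evaluation: Per-cell GR-EGFP intensity, nucleus versus surrounding cytoplasmic ring, well-averaged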
Autophagy mod: autophagy modulators in MEF cells, primary screen, imaging, high-content, MEF GFP-LC3; MEF GFP-LC3 puncta imaging; test concentration mostly 10 µM; calls only at 10 µM (by protocol); 190,000 compounds, 0.98% hits;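 active = percentage of spot-positive cells more than 3 SD above its plate mean, without a fluorescence outlier flag or 80% toxicity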;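 also: spot-positive cell cutoff set from DMSO-treated cells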
ROMK primary: ROMK potassium channel modulators, primary screen, cell-based, thallium flux, MLSMR library; ATP-sensitive inward rectifier potassium channel 1 (Homo sapiens), P48048; Tet-inducible ROMK, thallium flux fluorescence; actives lie on both sides; B-score at 10 µM; 130,000 compounds, 2% hits;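 active = signal ratio slope over the read window, or its plate-corrected B-score, at least 3 SD from the plate mean, either direction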;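 also: B-score of the F/F0 ratio slope over 7 to 12 s after thallium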
Starred values were filed as active, the others as inactive.

Results for OCCNCC(O)Cn1c2ccccc2c2ccccc21 (stereo unspecified) ?
Cl transport mod: 1.4; DTT redox prof: 0; Dynein transport: 1.2; Autophagy mod: active; ROMK primary: -2.9

What do the screens show for `COC(=O)c1ccc(C(=O)OC)c(=O)[nH]1`?
Cl transport mod: -0.65; Dynein transport: 2.5

What do the screens show for `CCNC(=S)Nc1nc2c(cc1C(=O)OCC)CCCC2`?
Cl transport mod: 41*; DTT redox prof: 0; Dynein transport: 0.22; Autophagy mod: inactive

How did COc1ccc(Cn2c3ccc(OC)cc3c3nc4ccccc4nc32)cc1 do in these assays?
Cl transport mod: -0.88; DTT redox prof: 1; Dynein transport: 0.59; Autophagy mod: active

Results for Cc1cc(C)nc(N=Nc2c(O)n(Cc3ccc(Cl)cc3)c3ccccc23)n1 ?
Cl transport mod: 1.9; DTT redox prof: 0; Dynein transport: -0.58; Autophagy mod: inactive

What do the screens show for `CCCCCCc1cc2cc(C(=O)Nc3ccc(OC)cc3)c(=O)oc2cc1O`?
Cl transport mod: 0.0057; DTT redox prof: 0; Dynein transport: 0.47; Autophagy mod: active

How did CC(=O)c1cccc(NC(=O)Nc2c(C)nn(C)c2C)c1 do in these assays?
DTT redox prof: 1; Dynein transport: 0.78; Autophagy mod: active

How did c1ccc2c(-c3csc(-c4ccncc4)n3)c[nH]c2c1 do in these assays?
DTT redox prof: -1; Dynein transport: 0.17; Autophagy mod: active; ROMK primary: 0.34

How did CCN(CC)CCCNC(=S)N(Cc1ccco1)Cc1cc2cc3c(cc2[nH]c1=O)OCCO3 do in these assays?
Cl transport mod: 0.65; DTT redox prof: 0; Dynein transport: -0.15; Autophagy mod: inactive

How did Cc1ccc(Cl)cc1N1CCN(S(=O)(=O)c2ccc3[nH]c(=O)c(=O)[nH]c3c2)CC1 do in these assays?
Cl transport mod: -0.075; DTT redox prof: 0; Dynein transport: 0.58; Autophagy mod: inactive; ROMK primary: 0.27

How did Cc1ccc(C(C(=O)NCc2ccccc2)N(Cc2cccs2)C(=O)c2ccc3c(c2)OCCO3)cc1 (stereo unspecified) do in these assays?
Cl transport mod: -0.67; DTT redox prof: 2; Dynein transport: -1.6; Autophagy mod: active; ROMK primary: -0.75

Results for CC(C)(C)C(=O)CSc1ncnc2sc3c(c12)CCC3 ?
Cl transport mod: 0.81; DTT redox prof: -1; Dynein transport: -0.5; Autophagy mod: inactive; ROMK primary: 0.0062

Results for CCOc1ccc(-n2c(=O)c3sccc3n(CC(=O)NCCc3ccc(OC)c(OC)c3)c2=O)cc1 ?
Cl transport mod: -0.37; DTT redox prof: 0; Dynein transport: 0.56; Autophagy mod: inactive; ROMK primary: -1.1

How did CCN1/C(=C/c2ccc3cc(C)ccc3[n+]2C)Sc2ccc3sccc3c21 do in these assays?
Cl transport mod: 0.055; DTT redox prof: -1; Dynein transport: 7.8; Autophagy mod: active; ROMK primary: -1.3

How did N#C/C=C1/NC(=O)c2ccccc2S1 do in these assays?
Cl transport mod: 19*; DTT redox prof: 0; Dynein transport: -0.1; Autophagy mod: inactive; ROMK primary: 0.72

How did Cc1cc(=O)n2c(n1)NC(Nc1cccc(C)c1C)=NC2c1ccccc1 (stereo unspecified) do in these assays?
Cl transport mod: 1.6; Dynein transport: 0.1

Results for O=c1oc(-c2ccccc2Cl)nc2ccsc12 ?
DTT redox prof: 0; Dynein transport: -2.5; Autophagy mod: inactive; ROMK primary: -1.4

Results for Cc1ccc(S(=O)(=O)N2CCOCC2)cc1NC(=O)CSc1nnc2cc(C)c3ccccc3n12 ?
Cl transport mod: -3.6; DTT redox prof: -1; Dynein transport: 0.0025; Autophagy mod: inactive

What do the screens show for `CCNC(=S)N1CCCC(C(N)=O)C1` (stereo unspecified)?
Cl transport mod: -0.68; DTT redox prof: -1; Dynein transport: -0.35; Autophagy mod: inactive; ROMK primary: 0.55

How did Cc1ccc(-c2csc(NC(=O)CSc3nc4ccccc4c(=O)n3CCCN(C)C)n2)cc1 do in these assays?
Cl transport mod: 1.5; DTT redox prof: -1; Dynein transport: 0.039; Autophagy mod: active; ROMK primary: -1.8

What do the screens show for `CCOC(=O)Cc1csc(NC(=S)NC(=O)c2ccccc2Br)n1`?
Cl transport mod: 50*; DTT redox prof: 0; Dynein transport: -0.58; Autophagy mod: inactive

Results for O=C(NC(=S)Nc1nc2c(ccc3ccccc32)s1)c1cccs1 ?
Cl transport mod: 17*; DTT redox prof: 0; Dynein transport: 0.49; Autophagy mod: inactive; ROMK primary: 0.025

How did CCCCCCCCCCCCCCCC[n+]1cccc2ccccc21 do in these assays?
Cl transport mod: 1.3; DTT redox prof: 0; Dynein transport: -5.2*; Autophagy mod: inactive

What do the screens show for `CCCCC(=O)Nc1ccccc1Oc1ccccc1`?
Cl transport mod: -0.7; DTT redox prof: -2; Dynein transport: 0.038; Autophagy mod: inactive; ROMK primary: -1.7

How did COc1ccc(NC(=O)NCCCN2CCCC2=O)cc1 do in these assays?
Cl transport mod: 0.31; DTT redox prof: -1; Dynein transport: -0.037; Autophagy mod: inactive

Results for COc1ccccc1C(=O)Nc1nnc(-c2ccc(Cl)cc2)o1 ?
Cl transport mod: 1.4; Dynein transport: 0.29

How did Cn1c(-c2cccc3ccccc23)n[nH]c1=S do in these assays?
Cl transport mod: -0.29; DTT redox prof: 0; Dynein transport: -0.8; Autophagy mod: inactive; ROMK primary: -0.023

What do the screens show for `COc1ccc(C/C(C)=N/NC(=O)C2COc3ccccc3O2)cc1` (stereo unspecified)?
Cl transport mod: -0.1; DTT redox prof: 0; Dynein transport: -0.55; Autophagy mod: inactive; ROMK primary: -0.32

Results for COC(=O)c1[nH]c(C)c(/C(O)=C2\C(=O)C(=O)N(CCN3CCOCC3)C2c2ccc(C)o2)c1C (stereo unspecified) ?
Cl transport mod: 0.29; Dynein transport: -0.37

Results for Cc1[nH]c(=S)[nH]c(=O)c1CCOc1ccccc1 ?
DTT redox prof: 0; Dynein transport: -0.82; Autophagy mod: inactive; ROMK primary: 0.56

How did CCn1c(SCC(N)=O)nc2c(c1=O)C1(CCCC1)Cc1ccccc1-2 do in these assays?
Cl transport mod: 3.6*; DTT redox prof: 0; Dynein transport: -0.3; Autophagy mod: inactive; ROMK primary: -1.2
